# Source: ChEMBL document CHEMBL1123990, “The in vitro dental plaque inhibitory properties of a series of N-[1-alkyl-4(1H)-pyridinylidene]alkylamines” (1988)
# Key:
# Actinomyces viscosus [1] = test: Chlorohexidine coefficient for Actinomyces viscosus M-100; format: functional
# Procedure, shortened: (§1)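 Hydroxylapatite-grown plaques were exposed once daily for 2 min to varying concentrations of agent until the organisms were killed. The highest level tested was 0.2% w/v for 5 days. Tests were run in duplicate. PBI is the concentration (mM) × duration (min) × frequency (days) needed for plaque kill. CC is the chlorhexidine PBI divided by the test-agent PBI.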
# Actinomyces viscosus [2] = test: Plaque bactericidal index against Actinomyces viscosus M-100 measured as chlorohexidine coefficient; format: functional; procedure, shortened: as §1
# Streptococcus sobrinus [3] = test: Minimal bactericidal concentration against Streptococcus sobrinus 6715-13; format: functional
# Procedure, shortened: (§2)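 Plaques were grown on standardized ceramic hydroxylapatite plates and immersed once in agent for 30 min. They were rinsed with sterile distilled water, moved to fresh broth and incubated anaerobically at 37 °C. Kill meant no further culture acid production, no turbidity change, and no growth when 48-h post-treatment plaque samples were subcultured. Tests were run in duplicate.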
# Streptococcus sobrinus [4] = test: Plaque bactericidal index against Streptococcus sobrinus 6715-13 measured as chlorohexidine coefficient; format: functional; procedure, shortened: as §1
# Streptococcus sobrinus [5] = test: Chlorohexidine coefficient for Streptococcus sobrinus 6715-13; format: functional; procedure, shortened: as §1
# Actinomyces viscosus [6] = test: Plaque bactericidal index against Actinomyces viscosus M-100 measured as chlorohexidine coefficient; d=Not bactericidal at highest concentration tested (0.2% w/v, 2min, 5 days); format: functional, organism-based; procedure, shortened: as §1
# Streptococcus sobrinus [7] = test: Plaque bactericidal index against Streptococcus sobrinus 6715-13 measured as chlorohexidine coefficient; d=Not bactericidal at highest concentration tested (0.2% w/v, 2min, 5 days); format: functional, organism-based; procedure, shortened: as §1
# Streptococcus sobrinus [8] = test: Minimal bactericidal concentration against Streptococcus sobrinus 6715-13.; format: functional; procedure, shortened: as §2
# Actinomyces viscosus [9] = test: Chlorohexidine coefficient for Actinomyces viscosus 8A06; format: functional; procedure, shortened: as §1
# Actinomyces viscosus [10] = test: Chlorohexidine coefficient for Actinomyces viscosus M-626; format: functional; procedure, shortened: as §1
# Actinomyces viscosus [11] = test: Chlorohexidine coefficient for Actinomyces viscosus T14V; format: functional; procedure, shortened: as §1
# Actinomyces viscosus [12] = test: Plaque bactericidal index against Actinomyces viscosus 8A06; format: functional; procedure, shortened: as §1
# Actinomyces viscosus [13] = test: Plaque bactericidal index against Actinomyces viscosus M-100; format: functional; procedure, shortened: as §1
# Actinomyces viscosus [14] = test: Plaque bactericidal index against Actinomyces viscosus 626; format: functional; procedure, shortened: as §1
# Actinomyces naeslundii [15] = test: Chlorohexidine coefficient for Actinomyces naeslundii 631; format: functional; procedure, shortened: as §1
# Actinomyces naeslundii [16] = test: Chlorohexidine coefficient for Actinomyces naeslundii B74; format: functional; procedure, shortened: as §1
# Actinomyces naeslundii [17] = test: Chlorohexidine coefficient for Actinomyces naeslundii N/3; format: functional; procedure, shortened: as §1
# Actinomyces naeslundii [18] = test: Chlorohexidine coefficient for Actinomyces naeslundii N/9; format: functional; procedure, shortened: as §1
# Actinomyces naeslundii [19] = test: Plaque bactericidal index against Actinomyces naeslundii 631; format: functional; procedure, shortened: as §1
# Actinomyces naeslundii [20] = test: Plaque bactericidal index against Actinomyces naeslundii N/9; format: functional; procedure, shortened: as §1
# Actinomyces naeslundii [21] = test: Plaque bactericidal index against Actinomyces naeslundii B74; format: functional; procedure, shortened: as §1
# Streptococcus sanguinis [22] = test: Chlorohexidine coefficient for Streptococcus sanguis ATCC 10558; format: functional; procedure, shortened: as §1
# Streptococcus mitis [23] = test: Chlorohexidine coefficient for Streptococcus mitis 176-A1; format: functional; procedure, shortened: as §1
# Streptococcus mitis [24] = test: Chlorohexidine coefficient for Streptococcus mitis 90557; format: functional; procedure, shortened: as §1
# Streptococcus mitis [25] = test: Plaque bactericidal index against Streptococcus mitis 176-A1; format: functional; procedure, shortened: as §1
# Streptococcus mitis [26] = test: Plaque bactericidal index against Streptococcus mitis 90557; format: functional; procedure, shortened: as §1
# Streptococcus sanguinis [27] = test: Chlorohexidine coefficient for Streptococcus sanguis H7P; format: functional
# Procedure, shortened: (§3)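 Plaques were grown on standardized ceramic hydroxylapatite plates and treated once daily for 2 min with varying concentrations until kill. They were then rinsed in sterile water and incubated in fresh broth at 37 °C anaerobically. Kill meant no acid production, no turbidity change, and no regrowth of 48-h post-treatment subcultures. Tests were run in duplicate. PBI = concn (mM) × min × days to kill; CC = chlorhexidine PBI ÷ test PBI.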
# Streptococcus sanguinis [28] = test: Plaque bactericidal index against Streptococcus sanguis ATCC 10558; format: functional; procedure, shortened: as §1
# Streptococcus sanguinis [29] = test: Plaque bactericidal index against Streptococcus sanguis H7P; format: functional; procedure, shortened: as §3
# Streptococcus sobrinus [30] = test: Chlorohexidine coefficient for Streptococcus sobrinus SL-1; format: functional; procedure, shortened: as §1
# Streptococcus sobrinus [31] = test: Plaque bactericidal index against Streptococcus sobrinus 6715-13; format: functional; procedure, shortened: as §1
# Streptococcus sobrinus [32] = test: Plaque bactericidal index against Streptococcus sobrinus SL-1; format: functional; procedure, shortened: as §1
# Streptococcus mutans [33] = test: Chlorohexidine coefficient for Streptococcus mutans FA-1; format: functional; procedure, shortened: as §1
# Streptococcus mutans [34] = test: Chlorohexidine coefficient for Streptococcus mutans GR-5; format: functional; procedure, shortened: as §1
# Streptococcus mutans [35] = test: Chlorohexidine coefficient for Streptococcus mutans IB1600; format: functional; procedure, shortened: as §1
# Streptococcus mutans [36] = test: Chlorohexidine coefficient for Streptococcus mutans OMZ-61; format: functional; procedure, shortened: as §1
# Streptococcus mutans [37] = test: Plaque bactericidal index against Streptococcus mutans FA-1; format: functional; procedure, shortened: as §1
# Streptococcus mutans [38] = test: Plaque bactericidal index against Streptococcus mutans GR-5; format: functional; procedure, shortened: as §1
# Streptococcus mutans [39] = test: Plaque bactericidal index against Streptococcus mutans IB1600; format: functional; procedure, shortened: as §1
# Streptococcus mutans [40] = test: Plaque bactericidal index against Streptococcus mutans OMZ-61; format: functional; procedure, shortened: as §3
# Actinomyces naeslundii [41] = test: Plaque bactericidal index against Actinomyces naeslundii N/3; format: functional; procedure, shortened: as §1
compound,measurement,setting,value
CCCCCCCCn1ccc(=NCCCCCC)cc1.Cl,CC,Actinomyces viscosus [1],6.4
same,PBI,Actinomyces viscosus [2],3
same,MBC,Streptococcus sobrinus [3],310 µM
same,PBI,Streptococcus sobrinus [4],4.6
same,CC,Streptococcus sobrinus [5],5.6
Br.CCCCCCCCN=c1ccn(CC(CC)CCCC)cc1 (stereo unspecified),CC,Actinomyces viscosus [1],1.5
same,PBI,Actinomyces viscosus [2],12.5
same,MBC,Streptococcus sobrinus [3],1250 µM
same,PBI,Streptococcus sobrinus [4],12.5
same,CC,Streptococcus sobrinus [5],2
CCCCCCN=c1ccn(CCCCCC)cc1,PBI,Actinomyces viscosus [6],Not bactericidal
same,MBC,Streptococcus sobrinus [3],1580 µM
same,PBI,Streptococcus sobrinus [7],Not bactericidal
Br.CCCCCCCCn1ccc(=NCC(CC)CCCC)cc1 (stereo unspecified),CC,Actinomyces viscosus [1],1.9
same,PBI,Actinomyces viscosus [2],10
same,MBC,Streptococcus sobrinus [3],1250 µM
same,PBI,Streptococcus sobrinus [4],10
same,CC,Streptococcus sobrinus [5],2.5
CCCCCCCCCN=c1ccn(CCCCCC)cc1.Cl,CC,Actinomyces viscosus [1],6.6
same,PBI,Actinomyces viscosus [2],2.9
same,MBC,Streptococcus sobrinus [3],290 µM
same,PBI,Streptococcus sobrinus [4],2.9
same,CC,Streptococcus sobrinus [5],8.8
CCCCCCCN=c1ccn(CCCCCC)cc1.Cl,CC,Actinomyces viscosus [1],3
same,PBI,Actinomyces viscosus [2],6.4
same,MBC,Streptococcus sobrinus [3],1600 µM
same,PBI,Streptococcus sobrinus [4],12.8
same,CC,Streptococcus sobrinus [5],2
CCCCCCCn1ccc(=NCCCCCC)cc1.Cl,CC,Actinomyces viscosus [1],3
same,PBI,Actinomyces viscosus [2],6.4
same,MBC,Streptococcus sobrinus [8],1600 µM
same,PBI,Streptococcus sobrinus [4],12.8
same,CC,Streptococcus sobrinus [5],2
CCCCCCCCN=c1ccn(CCCCCCCC)cc1.Cl [PIRTENIDINE HYDROCHLORIDE],CC,Actinomyces viscosus [9],4.6
same,CC,Actinomyces viscosus [1],6.9
same,CC,Actinomyces viscosus [10],13.7
same,CC,Actinomyces viscosus [11],13.7
same,PBI,Actinomyces viscosus [12],4.2
same,PBI,Actinomyces viscosus [13],2.8
same,PBI,Actinomyces viscosus [2],2.8
same,PBI,Actinomyces viscosus [14],1.4
same,CC,Actinomyces naeslundii [15],6.9
same,CC,Actinomyces naeslundii [16],13.7
same,CC,Actinomyces naeslundii [17],13.7
same,CC,Actinomyces naeslundii [18],13.7
same,PBI,Actinomyces naeslundii [19],2.8
same,PBI,Actinomyces naeslundii [20],1.4
same,PBI,Actinomyces naeslundii [21],1.4
same,CC,Streptococcus sanguinis [22],6.4
same,CC,Streptococcus mitis [23],1.6
same,CC,Streptococcus mitis [24],6.4
same,PBI,Streptococcus mitis [25],20
same,PBI,Streptococcus mitis [26],5
same,CC,Streptococcus sanguinis [27],3.2
same,PBI,Streptococcus sanguinis [28],5
same,PBI,Streptococcus sanguinis [29],10
same,CC,Streptococcus sobrinus [30],9.1
same,PBI,Streptococcus sobrinus [31],2.8
same,PBI,Streptococcus sobrinus [32],2.8
same,CC,Streptococcus mutans [33],18.3
same,CC,Streptococcus mutans [34],18.3
same,CC,Streptococcus mutans [35],18.3
same,CC,Streptococcus mutans [36],18.3
same,PBI,Streptococcus mutans [37],1.4
same,PBI,Streptococcus mutans [38],1.4
same,PBI,Streptococcus mutans [39],1.4
same,PBI,Streptococcus mutans [40],1.4
same,MBC,Streptococcus sobrinus [3],280 µM
same,PBI,Streptococcus sobrinus [4],2.8
same,CC,Streptococcus sobrinus [5],9.1
same,PBI,Actinomyces naeslundii [41],1.4
CCCCCCCCCn1ccc(=NCCCCCCCC)cc1.Cl,CC,Actinomyces viscosus [1],1.4
same,PBI,Actinomyces viscosus [2],13.3
same,MBC,Streptococcus sobrinus [3],1350 µM
same,PBI,Streptococcus sobrinus [4],13.3
same,CC,Streptococcus sobrinus [5],1.9
CCCCCCCCCCN=c1ccn(CCCCC)cc1.Cl,CC,Actinomyces viscosus [1],3.2
same,PBI,Actinomyces viscosus [2],5.9
same,MBC,Streptococcus sobrinus [3],290 µM
same,PBI,Streptococcus sobrinus [4],3
same,CC,Streptococcus sobrinus [5],8.5
CCCCCCCCN=c1ccn(CCCCCCCCCCn2ccc(=NCCCCCCCC)cc2)cc1 [OCTENIDINE],CC,Actinomyces viscosus [1],1
same,PBI,Actinomyces viscosus [2],19.2
same,MBC,Streptococcus sobrinus [3],3200 µM
same,PBI,Streptococcus sobrinus [4],25.6
same,CC,Streptococcus sobrinus [5],1
Br.CCCCCCCCn1ccc(=NCCCCCCC)cc1,CC,Actinomyces viscosus [1],1.8
same,PBI,Actinomyces viscosus [2],10.4
same,MBC,Streptococcus sobrinus [3],1300 µM
same,PBI,Streptococcus sobrinus [4],10.4
same,CC,Streptococcus sobrinus [5],2.5
Br.CCCCCCCCCN=c1ccn(CCCCCCC)cc1,CC,Actinomyces viscosus [1],1.9
same,PBI,Actinomyces viscosus [2],10
same,MBC,Streptococcus sobrinus [3],1250 µM
same,PBI,Streptococcus sobrinus [4],10
same,CC,Streptococcus sobrinus [5],2.5
CCCCCCCCCCCCN=c1ccn(Cc2ccccc2)cc1.Cl,CC,Actinomyces viscosus [1],1.9
same,PBI,Actinomyces viscosus [2],10.3
same,MBC,Streptococcus sobrinus [3],1290 µM
same,PBI,Streptococcus sobrinus [4],15.4
same,CC,Streptococcus sobrinus [5],1.7
